ChEMBL document CHEMBL3751740, “New MKLP-2 inhibitors in the paprotrain series: Design, synthesis and biological evaluations” (Bioorg Med Chem, 2016)
The source made the active and inactive calls. The rule behind the calls is not given here.

Key:
Ovis aries [1] = species on record: Ovis aries; test: Inhibition of sheep brain tubulin polymerization by UV spectrophotometric analysis; settings: concentration not given here
Procedure, shortened: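 Tubulin purified from sheep brain by two assembly/disassembly cycles, about 2–3 mg/mL in 0.1 M MES, 0.5 mM MgCl2, 1 mM EGTA, 1 mM GTP, pH 6.6. Compound in DMSO added at 0 °C, then moved to a 37 °C thermostated cell. Assembly followed by turbidity at 350 nm for a few min.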

A549 = test: Growth inhibition of human A549 cells incubated for 4 days by WST-1 assay; assay type: functional; settings: A549, 96 h
Procedure, shortened: (§1)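 Cells were kept at 37 °C under 5% CO2 and plated on day 0 at 500–5000 cells/well. On day 1 they received ten concentrations from 0.0025 to 50 µM (final), in triplicate. On day 4 WST-1 was added, followed by 30 min–4 h incubation and absorbance at 450 nm. GI50 is the concentration killing 50% of cells.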

K562 = test: Growth inhibition of human K562 cells incubated for 4 days by WST-1 assay; assay type: functional; settings: K562, 96 h; procedure, shortened: as §1
MCF7 = test: Growth inhibition of human MCF7 cells incubated for 4 days by WST-1 assay; assay type: functional; settings: MCF7, 96 h; procedure, shortened: as §1
[2] = Growth inhibition of human MIAPaCa2 cells incubated for 4 days by WST-1 assay; assay type: functional; settings: MIA PaCa-2, 96 h; procedure, shortened: as §1
KB = test: Growth inhibition of human KB cells at 10 uM after 72 hrs by MTS assay; assay type: functional; settings: read-out: GI
Procedure, shortened: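 KB cells were grown in DMEM with 25 mM glucose and 10% FCS at 37 °C, 5% CO2, and seeded at 500 cells/well. 24 h later, compound in DMSO (1% final) was added at 10 µM or 1 µM for 72 h; controls received DMSO alone. Runs were in duplicate. Viable cells were read with MTS at 490 nm.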

Ovis aries [3] = species on record: Ovis aries; test: Induction of sheep brain microtubule disassembly by UV spectrophotometric analysis
Procedure, shortened: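 Sheep brain tubulin, purified by two assembly/disassembly cycles and held in MES buffer with GTP at pH 6.6, was polymerized at 37 °C for 10 min. Compound was then added to the MTs at 0 °C and depolymerization was followed over the next few minutes by turbidity at 350 nm.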

[4] = Growth inhibition of human HCT116 cells incubated for 4 days by WST-1 assay; assay type: functional; settings: HCT-116, 96 h; procedure, shortened: as §1
HepG2 = test: Growth inhibition of human HepG2 cells incubated for 4 days by WST-1 assay; assay type: functional; settings: HepG2, 96 h; procedure, shortened: as §1
NCI-H460 = test: Growth inhibition of human NCI-H460 cells incubated for 4 days by WST-1 assay; assay type: functional; settings: NCI-H460, 96 h; procedure, shortened: as §1
[5] = Growth inhibition of human PK59 cells incubated for 4 days by WST-1 assay; assay type: functional; settings: PK-59, 96 h; procedure, shortened: as §1
HT-29 = test: Growth inhibition of human HT-29 cells incubated for 4 days by WST-1 assay; assay type: functional; settings: HT-29, 96 h; procedure, shortened: as §1
MDA-MB-231 = test: Growth inhibition of human MDA-MB-231 cells incubated for 4 days by WST-1 assay; assay type: functional; settings: MDA-MB-231, 96 h; procedure, shortened: as §1

Q: Which inhibition (Ovis aries [1]) does the source give for `N#C/C(=C\c1cccnc1)c1c[nH]c2ccccc12` here?
A: Its inhibition is 11%.

Q: And the GI50 (A549)?
A: The GI50 was greater than 50 µM.

Q: What about the GI50 (K562) of the same compound?
A: Its GI50 is 21.6 µM.

Q: And the GI50 (MCF7)?
A: Its GI50 is greater than 50 µM.

Q: What about the IC25 (MCF7) of the same compound?
A: Its IC25 is 28.6 µM.

Q: What about the GI50 [2] of the same compound?
A: The GI50 was greater than 50 µM.

Q: And the inhibition of growth at 10 µM (KB)?
A: Its inhibition of growth at 10 µM is 27%.

Q: What about the Activity (Ovis aries [3]) of the same compound?
A: The Activity was “inactive”.

Q: And the GI50 [4]?
A: Its GI50 is greater than 50 µM.

Q: What about the GI50 (HepG2) of the same compound?
A: Its GI50 is greater than 50 µM.

Q: What about the GI50 (NCI-H460) of the same compound?
A: Its GI50 is greater than 50 µM.

Q: What about the IC25 (NCI-H460) of the same compound?
A: The IC25 was 18.5 µM.

Q: And the GI50 [5]?
A: The GI50 was greater than 50 µM.

Q: What about the GI50 (HT-29) of the same compound?
A: Its GI50 is greater than 50 µM.

Q: What about the IC25 (HT-29) of the same compound?
A: Its IC25 is 7.5 µM.

Q: What about the GI50 (MDA-MB-231) of the same compound?
A: Its GI50 is greater than 50 µM.
